Test results: ChEMBL document CHEMBL3784971, “Synthesis, characterization, antimicrobial and biofilm inhibitory studies of new esterquats” (Bioorg Med Chem Lett, 2016)
Values after ≈ are worked out from the molar mass of the structure shown.

Key:
[1] = test system: Candida parapsilosis; assay: Fungicidal activity against Candida parapsilosis MTCC 1744 after 24 hrs by serial dilution method; assay type: functional; details: Lodderomyces parapsilosis, MTCC 1744, 24 h
[2] = test system: Bacillus subtilis; assay: Antimicrobial activity against Bacillus subtilis MTCC 121 assessed as growth inhibition after 24 hrs by agar well diffusion method; assay type: functional; details: MTCC 121, 24 h
[3] = test system: Candida albicans; assay: Antimicrobial activity against Candida albicans MTCC 3958 assessed as growth inhibition after 24 hrs by agar well diffusion method; assay type: functional; details: MTCC 3958, 24 h
[4] = test system: Candida albicans; assay: Fungicidal activity against Candida albicans MTCC 1637 after 24 hrs by serial dilution method; assay type: functional; details: MTCC 1637, 24 h
[5] = test system: Candida albicans; assay: Antimicrobial activity against Candida albicans MTCC 227 assessed as growth inhibition after 24 hrs by agar well diffusion method; assay type: functional; details: MTCC 227, 24 h
[6] = test system: Candida albicans; assay: Fungicidal activity against Candida albicans MTCC 3018 after 24 hrs by serial dilution method; assay type: functional; details: MTCC 3018, 24 h
[7] = test system: Candida albicans; assay: Antimicrobial activity against Candida albicans MTCC 7315 assessed as growth inhibition after 24 hrs by agar well diffusion method; assay type: functional; details: MTCC 7315, 24 h
[8] = test system: Staphylococcus aureus; assay: Antimicrobial activity against Staphylococcus aureus MTCC 96 assessed as growth inhibition after 24 hrs by agar well diffusion method; assay type: functional; details: MTCC 96, 24 h
[9] = test system: Pichia kudriavzevii; assay: Antimicrobial activity against Candida krusei MTCC 3020 assessed as growth inhibition after 24 hrs by agar well diffusion method; assay type: functional; details: MTCC 3020, 24 h
[10] = test system: Candida albicans; assay: Antimicrobial activity against Candida albicans MTCC 854 assessed as growth inhibition after 24 hrs by agar well diffusion method; assay type: functional; details: MTCC 854, 24 h
[11] = test system: Staphylococcus aureus; assay: Antimicrobial activity against Staphylococcus aureus MLS16 MTCC 2940 assessed as growth inhibition after 24 hrs by agar well diffusion method; assay type: functional; details: MLS16 MTCC 2940, 24 h
[12] = test system: Candida parapsilosis; assay: Antimicrobial activity against Candida parapsilosis MTCC 1744 assessed as growth inhibition after 24 hrs by agar well diffusion method; assay type: functional; details: Lodderomyces parapsilosis, MTCC 1744, 24 h
[13] = test system: Staphylococcus aureus; assay: Bactericidal activity against Staphylococcus aureus MTCC 96 after 24 hrs by serial dilution method; assay type: functional; details: MTCC 96, 24 h
[14] = test system: Staphylococcus aureus; assay: Bactericidal activity against Staphylococcus aureus MLS16 MTCC 2940 after 24 hrs by serial dilution method; assay type: functional; details: MLS16 MTCC 2940, 24 h
[15] = test system: Pichia sporocuriosa; assay: Fungicidal activity against Issatchenkia hanoiensis MTCC 4755 after 24 hrs by serial dilution method; assay type: functional; details: MTCC 4755, 24 h
[16] = test system: Candida albicans; assay: Fungicidal activity against Candida albicans MTCC 4748 after 24 hrs by serial dilution method; assay type: functional; details: MTCC 4748, 24 h
[17] = test system: Staphylococcus aureus; assay: Antibiofilm activity against Staphylococcus aureus MLS16 MTCC 2940 after 24 hrs by crystal violet staining based assay; assay type: functional, organism-based; details: MLS16 MTCC 2940, 24 h
Outline: (§1)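 Biofilm inhibition tested for amine esters and esterquats. IC50 values (µg/mL) are the mean of three determinations, with ciprofloxacin as reference.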

[18] = test system: Candida albicans; assay: Antimicrobial activity against Candida albicans MTCC 1637 assessed as growth inhibition after 24 hrs by agar well diffusion method; assay type: functional; details: MTCC 1637, 24 h
[19] = test system: Raoultella planticola; assay: Antimicrobial activity against Klebsiella planticola MTCC 530 assessed as growth inhibition after 24 hrs by agar well diffusion method; assay type: functional; details: MTCC 530, 24 h
[20] = test system: Escherichia coli; assay: Antimicrobial activity against Escherichia coli MTCC 739 assessed as growth inhibition after 24 hrs by agar well diffusion method; assay type: functional; details: MTCC 739, 24 h
[21] = test system: Bacillus subtilis; assay: Bactericidal activity against Bacillus subtilis MTCC 121 after 24 hrs by serial dilution method; assay type: functional; details: MTCC 121, 24 h
[22] = test system: Candida albicans; assay: Fungicidal activity against Candida albicans MTCC 227 after 24 hrs by serial dilution method; assay type: functional; details: MTCC 227, 24 h
[23] = test system: Staphylococcus aureus; assay: Antibiofilm activity against Staphylococcus aureus MTCC 96 after 24 hrs by crystal violet staining based assay; assay type: functional, organism-based; details: MTCC 96, 24 h; outline: as §1
[24] = test system: Pichia kudriavzevii; assay: Fungicidal activity against Candida krusei MTCC 3020 after 24 hrs by serial dilution method; assay type: functional; details: MTCC 3020, 24 h
[25] = test system: Pichia sporocuriosa; assay: Antimicrobial activity against Issatchenkia hanoiensis MTCC 4755 assessed as growth inhibition after 24 hrs by agar well diffusion method; assay type: functional; details: MTCC 4755, 24 h
[26] = test system: Nakaseomyces glabratus; assay: Fungicidal activity against Candida glabrata MTCC 3019 after 24 hrs by serial dilution method; assay type: functional; details: MTCC 3019, 24 h
[27] = test system: Raoultella planticola; assay: Bactericidal activity against Klebsiella planticola MTCC 530 after 24 hrs by serial dilution method; assay type: functional; details: MTCC 530, 24 h
[28] = test system: Micrococcus luteus; assay: Antimicrobial activity against Micrococcus luteus MTCC 2470 assessed as growth inhibition after 24 hrs by agar well diffusion method; assay type: functional; details: MTCC 2470, 24 h
[29] = test system: Candida albicans; assay: Fungicidal activity against Candida albicans MTCC 183 after 24 hrs by serial dilution method; assay type: functional; details: MTCC 183, 24 h
[30] = test system: Candida albicans; assay: Antimicrobial activity against Candida albicans MTCC 4748 assessed as growth inhibition after 24 hrs by agar well diffusion method; assay type: functional; details: MTCC 4748, 24 h
[31] = test system: Micrococcus luteus; assay: Bactericidal activity against Micrococcus luteus MTCC 2470 after 24 hrs by serial dilution method; assay type: functional; details: MTCC 2470, 24 h
[32] = test system: Micrococcus luteus; assay: Antibiofilm activity against Micrococcus luteus MTCC 2470 after 24 hrs by crystal violet staining based assay; assay type: functional, organism-based; details: MTCC 2470, 24 h; outline: as §1
[33] = test system: Candida albicans; assay: Fungicidal activity against Candida albicans MTCC 854 after 24 hrs by serial dilution method; assay type: functional; details: MTCC 854, 24 h
[34] = test system: Candida albicans; assay: Fungicidal activity against Candida albicans MTCC 3017 after 24 hrs by serial dilution method; assay type: functional; details: MTCC 3017, 24 h
[35] = test system: Pseudomonas aeruginosa; assay: Antimicrobial activity against Pseudomonas aeruginosa MTCC 2453 assessed as growth inhibition after 24 hrs by agar well diffusion method; assay type: functional; details: MTCC 2453, 24 h
[36] = test system: [Candida] aaseri; assay: Antimicrobial activity against Candida aaseri MTCC 1962 assessed as growth inhibition after 24 hrs by agar well diffusion method; assay type: functional; details: Yamadazyma aaseri, MTCC 1962, 24 h
[37] = test system: [Candida] aaseri; assay: Fungicidal activity against Candida aaseri MTCC 1962 after 24 hrs by serial dilution method; assay type: functional; details: Yamadazyma aaseri, MTCC 1962, 24 h
[38] = test system: Nakaseomyces glabratus; assay: Antimicrobial activity against Candida glabrata MTCC 3019 assessed as growth inhibition after 24 hrs by agar well diffusion method; assay type: functional; details: MTCC 3019, 24 h
[39] = test system: Escherichia coli; assay: Bactericidal activity against Escherichia coli MTCC 739 after 24 hrs by serial dilution method; assay type: functional; details: MTCC 739, 24 h
[40] = test system: Candida albicans; assay: Fungicidal activity against Candida albicans MTCC 7315 after 24 hrs by serial dilution method; assay type: functional; details: MTCC 7315, 24 h
[41] = test system: Candida albicans; assay: Antimicrobial activity against Candida albicans MTCC 3017 assessed as growth inhibition after 24 hrs by agar well diffusion method; assay type: functional; details: MTCC 3017, 24 h
[42] = test system: Candida albicans; assay: Antimicrobial activity against Candida albicans MTCC 3018 assessed as growth inhibition after 24 hrs by agar well diffusion method; assay type: functional; details: MTCC 3018, 24 h
[43] = test system: Candida albicans; assay: Fungicidal activity against Candida albicans MTCC 3958 after 24 hrs by serial dilution method; assay type: functional; details: MTCC 3958, 24 h
[44] = test system: Bacillus subtilis; assay: Antibiofilm activity against Bacillus subtilis MTCC 121 after 24 hrs by crystal violet staining based assay; assay type: functional, organism-based; details: MTCC 121, 24 h; outline: as §1
[45] = test system: Candida albicans; assay: Antimicrobial activity against Candida albicans MTCC 183 assessed as growth inhibition after 24 hrs by agar well diffusion method; assay type: functional; details: MTCC 183, 24 h

CCCCCCNCCCCCCCCCCC(=O)OC
MFC [1]: 62.5 µg/mL (≈ 209 µM) | MIC [2]: 7.8 µg/mL (≈ 26 µM) | MIC [3]: 31.2 µg/mL (≈ 104 µM) | MFC [4]: 31.2 µg/mL (≈ 104 µM) | MIC [5]: 31.2 µg/mL (≈ 104 µM) | MFC [6]: 62.5 µg/mL (≈ 209 µM) | MIC [7]: 62.5 µg/mL (≈ 209 µM) | MIC [8]: 3.9 µg/mL (≈ 13 µM) | MIC [9]: 15.6 µg/mL (≈ 52.1 µM) | MIC [10]: 15.6 µg/mL (≈ 52.1 µM) | MIC [11]: 3.9 µg/mL (≈ 13 µM) | MIC [12]: 31.2 µg/mL (≈ 104 µM) | MBC [13]: 7.8 µg/mL (≈ 26 µM) | MBC [14]: 7.8 µg/mL (≈ 26 µM) | MFC [15]: 31.2 µg/mL (≈ 104 µM) | MFC [16]: 62.5 µg/mL (≈ 209 µM) | IC50 [17]: 3.9 µg/mL (≈ 13 µM) | MIC [18]: 15.6 µg/mL (≈ 52.1 µM) | MIC [19]: > 125 µg/mL | MIC [20]: > 125 µg/mL | MBC [21]: 15.6 µg/mL (≈ 52.1 µM) | MFC [22]: 31.2 µg/mL (≈ 104 µM) | IC50 [23]: 2.6 µg/mL (≈ 8.68 µM) | MFC [24]: 31.2 µg/mL (≈ 104 µM) | MIC [25]: 31.2 µg/mL (≈ 104 µM) | MFC [26]: 31.2 µg/mL (≈ 104 µM) | MBC [27]: > 125 µg/mL | MIC [28]: 15.6 µg/mL (≈ 52.1 µM) | MFC [29]: 62.5 µg/mL (≈ 209 µM) | MIC [30]: 62.5 µg/mL (≈ 209 µM) | MBC [31]: 31.2 µg/mL (≈ 104 µM) | IC50 [32]: 2.2 µg/mL (≈ 7.35 µM) | MFC [33]: 31.2 µg/mL (≈ 104 µM) | MFC [34]: 31.2 µg/mL (≈ 104 µM) | MIC [35]: > 125 µg/mL | MIC [36]: 15.6 µg/mL (≈ 52.1 µM) | MFC [37]: 31.2 µg/mL (≈ 104 µM) | MIC [38]: 31.2 µg/mL (≈ 104 µM) | MBC [39]: > 125 µg/mL | MFC [40]: 62.5 µg/mL (≈ 209 µM) | MIC [41]: 15.6 µg/mL (≈ 52.1 µM) | MIC [42]: 31.2 µg/mL (≈ 104 µM) | MFC [43]: 62.5 µg/mL (≈ 209 µM) | IC50 [44]: 4.2 µg/mL (≈ 14 µM) | MIC [45]: 31.2 µg/mL (≈ 104 µM)

CCCCCC[N+](C)(C)CCCCCCCCCCC(=O)OC.[Cl-]
MFC [1]: 31.2 µg/mL | MIC [2]: 7.8 µg/mL | MIC [3]: 31.2 µg/mL | MFC [4]: 62.5 µg/mL | MIC [5]: 31.2 µg/mL | MFC [6]: 31.2 µg/mL | MIC [7]: 15.6 µg/mL | MIC [8]: 3.9 µg/mL | MIC [9]: 15.6 µg/mL | MIC [10]: 15.6 µg/mL | MIC [11]: 7.8 µg/mL | MIC [12]: 15.6 µg/mL | MBC [13]: 7.8 µg/mL | MBC [14]: 15.6 µg/mL | MFC [15]: 31.2 µg/mL | MFC [16]: 15.6 µg/mL | IC50 [17]: 3.2 µg/mL | MIC [18]: 31.2 µg/mL | MIC [19]: 15.6 µg/mL | MIC [20]: 31.2 µg/mL | MBC [21]: 7.8 µg/mL | MFC [22]: 62.5 µg/mL | IC50 [23]: 2.5 µg/mL | MFC [24]: 31.2 µg/mL | MIC [25]: 15.6 µg/mL | MFC [26]: 31.2 µg/mL | MBC [27]: 31.2 µg/mL | MIC [28]: 3.9 µg/mL | MFC [29]: 31.2 µg/mL | MIC [30]: 15.6 µg/mL | MBC [31]: 7.8 µg/mL | IC50 [32]: 2.1 µg/mL | MFC [33]: 31.2 µg/mL | MFC [34]: 31.2 µg/mL | MIC [35]: > 125 µg/mL | MIC [36]: 31.2 µg/mL | MFC [37]: 62.5 µg/mL | MIC [38]: 15.6 µg/mL | MBC [39]: 62.5 µg/mL | MFC [40]: 15.6 µg/mL | MIC [41]: 15.6 µg/mL | MIC [42]: 15.6 µg/mL | MFC [43]: 31.2 µg/mL | IC50 [44]: 4.8 µg/mL | MIC [45]: 15.6 µg/mL
